Calls of active or inactive are those of the source. The calls are words filed in the database; no cut-off is given here.

Test [1] deals with J774.A1. The experiment in a line: Antiinflammatory activity in mouse J774.A1 cells assessed as decrease in LPS-induced TNF-alpha secretion at 20 uM preincubated for 30 mins followed by LPS stimulation and measured after 24 hrs by ELISA. The conditions noted are these: time 24.5 hrs. In kind it is functional. In short, it runs like this:
(§1)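 J774A.1 macrophages pretreated 30 min with 20 μM compound, DMSO as negative control. Cells then stimulated with LPS at 0.5 μg/mL for 24 h. IL-6 and TNF-α in the culture medium measured by ELISA.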
(In general: An ELISA detects its analyte on a solid surface through an enzyme-linked reagent.)

Test [2] has as its system J774.A1. The experiment in a line: Antiinflammatory activity in mouse J774.A1 cells assessed as decrease in LPS-induced IL-6 secretion at 20 uM preincubated for 30 mins followed by LPS stimulation and measured after 24 hrs by ELISA. The test is classed as functional. Set-up: scale not given: the % may be the effect or the level left. The settings on record: time 24.5 hrs. A digest of the protocol:
as §1

Test [3] deals with J774.A1. Briefly: Antiinflammatory activity in mouse J774.A1 cells assessed as decrease in LPS-induced IL-6 secretion preincubated for 30 mins followed by LPS stimulation and measured after 24 hrs by ELISA. The test is classed as functional, cell-based. The settings on record: for Activity: time 24.5 hrs. In short, it runs like this: (§2)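 J774A.1 cells pretreated 30 min across a concentration range, then challenged with LPS at 0.5 μg/mL for 24 h. Secreted IL-6 or TNF-α measured in the medium by ELISA, and IC50 taken from dose–response. Mean ± SEM of 3 independent experiments.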

For test [4], the system named is J774.A1. Briefly: Antiinflammatory activity in mouse J774.A1 cells assessed as decrease in LPS-induced TNF-alpha secretion preincubated for 30 mins followed by LPS stimulation and measured after 24 hrs by ELISA. In kind it is functional, cell-based. The conditions noted are these: for Activity: time 24.5 hrs. A digest of the protocol: as §2
The subject of test [5] is Mus musculus. The experiment in a line: Antiinflammatory activity in C57BL/6J mouse model of LPS-induced acute lung injury assessed as reduction in p-p65 level at 20 mg/kg, po administered 30 mins prior to LPS treatment and measured after 6 hrs by immunohistochemical analysis. In kind it is functional, organism-based. The conditions noted are these: time 6.5 hrs. In short, it runs like this:
(§3)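 Oral pretreatment 30 min before intratracheal LPS at 5 mg/kg, with a saline sham group. Lungs taken at 6 h. Sections immunostained for F4/80 (macrophage marker) or for p-p65, counterstained with hematoxylin. Percentage of positive cells assessed.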

Test [6] deals with Mus musculus. The experiment in a line: Antiinflammatory activity in C57BL/6J mouse model of LPS-induced acute lung injury assessed as reduction in neutrophil count in BALF at 20 mg/kg, po administered 30 mins prior to LPS treatment and measured after 6 hrs by Wright and Giemsa staining based analysis. The settings on record: time 6.5 hrs. In kind it is functional, organism-based. In short, it runs like this:
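Oral dosing 30 min before intratracheal LPS at 5 mg/kg, with a saline sham group. BALF collected at 6 h and neutrophils counted by Wright-Giemsa staining, given relative to control. Mean ± SEM, n = 8.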

For test [7], the system named is Mus musculus. The experiment in a line: Antiinflammatory activity in C57BL/6J mouse model of LPS-induced acute lung injury assessed as reduction in […] infiltration at 20 mg/kg, po administered 30 mins prior to LPS treatment and measured after 6 hrs by F4/80 antibody staining based assay. The test is classed as functional, organism-based. The conditions noted are these: time 6.5 hrs. A digest of the protocol: as §3

For `O=[N+]([O-])c1cccc(CN2CCN(c3ccc(S(=O)(=O)Cc4ccccc4)cc3[N+](=O)[O-])CC2)c1`, the result in test [1] was inactive. In addition, the Activity in test [2] stood at 57.27%.

In the case of `CC(=O)N1CCN(c2ccc(S(=O)(=O)Cc3ccc(C)cc3)cc2[N+](=O)[O-])CC1`, the outcome in test [1] was inactive. Also, in test [2], the Activity came out at 16.83%.

The term IC50 denotes the concentration needed to halve the response being measured. As to `CC(=O)N1CCN(c2ccc(S(=O)(=O)Cc3cccc(F)c3)cc2[N+](=O)[O-])CC1`, the Activity in test [1] is 36.28%; in test [2], 62.38%; in test [3], “Dose-Dependent Effect”. Further, the results for the IC50 in test [3] and in test [4] were 14.7 µM and 28.9 µM, respectively. The outcome in test [4] was Active.

In the case of `COc1cccc(CS(=O)(=O)c2ccc(N3CCN(c4ccc([N+](=O)[O-])cc4)CC3)c([N+](=O)[O-])c2)c1`, the result in test [1] was inactive. In test [2], the Activity was found to be 66.21%.

Take `CN1CCN(c2ccc(S(=O)(=O)Cc3ccccc3)cc2[N+](=O)[O-])CC1`: the Activity in test [1] stood at 16.86%; in test [2], 53.04%.

Take `Cc1ccc(CS(=O)(=O)c2ccc(N3CCN(c4ccc([N+](=O)[O-])cc4)CC3)c([N+](=O)[O-])c2)cc1`: the outcome in test [1] and in test [2] was inactive.

For `COCCN1CCN(c2ccc(S(=O)(=O)Cc3ccc(C)cc3)cc2[N+](=O)[O-])CC1`, the result in test [1] was inactive. Besides, in test [2], the Activity is on record as 2.98%.

Take `CN(C)c1ccc(S(=O)(=O)Cc2ccccc2)cc1[N+](=O)[O-]`: the result in test [1] and in test [2] was inactive.

Regarding `O=[N+]([O-])c1cccc(CN2CCN(c3ccc(S(=O)(=O)Cc4ccc(F)cc4)cc3[N+](=O)[O-])CC2)c1`, the Activity in test [1] stood at 27.46%; in test [2], 59.52%.

As for `CN(C)c1ccc(S(=O)(=O)Cc2ccc(F)cc2)cc1[N+](=O)[O-]`, the outcome in test [1] and in test [2] was inactive.

On to `CC(=O)N1CCN(c2ccc(S(=O)(=O)Cc3ccc(F)cc3)cc2[N+](=O)[O-])CC1`, for which the Activity in test [1] is on record as 10.99%; in test [2] it was 33.81%.

Take `O=[N+]([O-])c1ccc(CN2CCN(c3ccc(S(=O)(=O)Cc4ccc(F)cc4)cc3[N+](=O)[O-])CC2)cc1`: the Activity in test [1] stood at 26.45%; in test [2], 71.54%. In addition, the outcome in test [3] and in test [4] was inactive.

`COc1cccc(CS(=O)(=O)c2ccc(N(C)C)c([N+](=O)[O-])c2)c1`: the outcome in test [1] was inactive. Further, the Activity in test [2] stood at 8.62%.

For the compound `O=[N+]([O-])c1cc(S(=O)(=O)Cc2ccccc2)ccc1N1CCN(CCO)CC1`, the Activity in test [1] was 29.04%; in test [2], 56.59%.

In the case of `CCN1CCN(c2ccc(S(=O)(=O)Cc3ccccc3)cc2[N+](=O)[O-])CC1`, the outcome in test [1] was inactive. For the same compound, in test [2], the Activity amounted to 21.24%.

Take `CN(C)CCS(=O)(=O)Cc1ccc(Br)cc1`: the outcome in test [1] was inactive. In addition, in test [2], the Activity is 79.61%.

As for `COCCN1CCN(c2ccc(S(=O)(=O)Cc3cccc(OC)c3)cc2[N+](=O)[O-])CC1`, the result in test [1] and in test [2] was inactive.

With `O=[N+]([O-])c1ccc(N2CCN(c3ccc(S(=O)(=O)Cc4ccccc4)cc3[N+](=O)[O-])CC2)cc1`, the result in test [1] was inactive. Further, the Activity in test [2] stood at 51.52%.

On to `CN(C)c1ccc(S(=O)(=O)Cc2cccc(F)c2)cc1[N+](=O)[O-]`, for which the outcome in test [1] and in test [2] was inactive.

Consider `Cc1ccc(CS(=O)(=O)c2ccc(N3CCN(CCO)CC3)c([N+](=O)[O-])c2)cc1`, for which the result in test [1] and in test [2] was inactive.

For the compound `CCN1CCN(c2ccc(S(=O)(=O)Cc3cccc(F)c3)cc2[N+](=O)[O-])CC1`, the Activity in test [1] is recorded as 24.43%; in test [2], 58.89%.

`COc1cccc(CS(=O)(=O)c2ccc(N3CCN(C(C)=O)CC3)c([N+](=O)[O-])c2)c1`: the result in test [1] was inactive. Besides, the Activity in test [2] turned out to be 5.7%.

For `O=[N+]([O-])c1cc(S(=O)(=O)Cc2cccc(F)c2)ccc1N1CCN(CCO)CC1`, the outcome in test [1] was inactive. Moreover, the Activity in test [2] is 4.55%.

Regarding `COc1cccc(CS(=O)(=O)c2ccc(N3CCN(Cc4cccc([N+](=O)[O-])c4)CC3)c([N+](=O)[O-])c2)c1`, the result in test [1] was inactive. The Activity in test [2] came to 41.95%.

`O=[N+]([O-])c1ccc(N2CCN(c3ccc(S(=O)(=O)Cc4cccc(F)c4)cc3[N+](=O)[O-])CC2)cc1`: the Activity in test [1] was 12.18%; in test [2] it was 68.87%; in test [3] it was “Dose-Dependent Effect”. Moreover, the IC50 in test [3] was 6.01 µM; in test [4] it was 23.4 µM. Further, the outcome in test [4] was Active.

As for `CC(=O)N1CCN(c2ccc(S(=O)(=O)Cc3ccccc3)cc2[N+](=O)[O-])CC1`, the Activity is 19.12% in test [1] and 40.41% in test [2].

Take `O=[N+]([O-])c1cccc(CN2CCN(c3ccc(S(=O)(=O)Cc4cccc(F)c4)cc3[N+](=O)[O-])CC2)c1`: the Activity worked out at 22.51% in test [1] and 59.44% in test [2].

Regarding `CCN1CCN(c2ccc(S(=O)(=O)Cc3ccc(F)cc3)cc2[N+](=O)[O-])CC1`, the outcome in test [1] was inactive. In addition, the Activity in test [2] is 31.39%.

Regarding `COCCN1CCN(c2ccc(S(=O)(=O)Cc3ccccc3)cc2[N+](=O)[O-])CC1`, the outcome in test [1] and in test [2] was inactive.

As to `COc1cccc(CS(=O)(=O)c2ccc(N3CCN(CCO)CC3)c([N+](=O)[O-])c2)c1`, the result in test [1] was inactive. In test [2], the Activity was determined as 15.23%.

Take `COCCN1CCN(c2ccc(S(=O)(=O)Cc3ccc(F)cc3)cc2[N+](=O)[O-])CC1`: in test [1], the outcome was inactive. Also, the Activity in test [2] worked out at 12.89%.

On to `O=[N+]([O-])c1ccc(N2CCN(c3ccc(S(=O)(=O)Cc4ccc(F)cc4)cc3[N+](=O)[O-])CC2)cc1`, for which the Activity came to 18.6% in test [1] and 62.47% in test [2].

As for `C[C@@H]1C[C@H]2[C@@H]3CCC4=CC(=O)C=C[C@]4(C)[C@@]3(F)[C@@H](O)C[C@]2(C)[C@@]1(O)C(=O)CO`, the outcome in test [5], in test [6] and in test [7] was Active.

In the case of `CCN1CCN(c2ccc(S(=O)(=O)Cc3ccc(C)cc3)cc2[N+](=O)[O-])CC1`, the outcome in test [1] was inactive. Besides, the Activity in test [2] turned out to be 52.95%.

In the case of `O=[N+]([O-])c1cc(S(=O)(=O)Cc2ccc(F)cc2)ccc1N1CCN(CCO)CC1`, the Activity in test [1] amounted to 29.96%; in test [2], 54.2%.

Consider `COc1cccc(CS(=O)(=O)c2ccc(N3CCNCC3)c([N+](=O)[O-])c2)c1`, for which, in test [1], the outcome was inactive. Further, the Activity in test [2] was 18.18%.

As to `COCCN1CCN(c2ccc(S(=O)(=O)Cc3cccc(F)c3)cc2[N+](=O)[O-])CC1`, the outcome in test [1] was inactive. Further, the Activity in test [2] is on record as 0.29%.

Source of the values: ChEMBL document CHEMBL5223148, “Design, synthesis, and bioactivity evaluation of novel 1-(4-(benzylsulfonyl)-2-nitrophenyl) derivatives as potential anti-inflammatory agents against LPS-induced acute lung injury” (Bioorg Med Chem Lett, 2023).
